Experimental data gathered from unrelated publications.
Compare with care: the assays were run in different laboratories.
Target: Serine/threonine-protein kinase ULK3 (ULK3, Homo sapiens, UniProt Q6PHR2)
Residues used in one study (Q6PHR2 1-472): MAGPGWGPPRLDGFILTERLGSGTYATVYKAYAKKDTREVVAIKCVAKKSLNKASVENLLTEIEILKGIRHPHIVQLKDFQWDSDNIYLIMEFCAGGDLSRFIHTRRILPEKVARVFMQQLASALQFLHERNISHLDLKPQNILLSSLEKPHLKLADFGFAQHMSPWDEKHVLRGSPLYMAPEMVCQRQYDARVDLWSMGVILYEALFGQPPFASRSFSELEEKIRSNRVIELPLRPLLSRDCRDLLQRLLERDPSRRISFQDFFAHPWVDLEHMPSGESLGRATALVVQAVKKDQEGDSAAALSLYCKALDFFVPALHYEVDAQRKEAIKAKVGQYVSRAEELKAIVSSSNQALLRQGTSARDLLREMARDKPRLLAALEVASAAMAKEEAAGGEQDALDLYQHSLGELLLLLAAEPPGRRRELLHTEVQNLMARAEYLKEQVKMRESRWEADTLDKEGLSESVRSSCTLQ

SMILES	read-out	action	technique	concentration	endpoint	result
c1ccc(N2CCN(Cc3nc4ccccc4[nH]3)CC2)nc1	binding	–	competition with immobilised ligand	1 µM	remaining binding	100%
Nc1ncnc2occ(-c3ccc(NC(=O)Nc4cc(C(F)(F)F)ccc4F)cc3)c12	cell-free assay	inhibitor	–	20 µM	remaining signal	0.6%
Cc1cc(NC(=O)c2cccc(S(F)(F)(F)(F)F)c2)cc(-n2ccn3nc(-c4cccnc4)cc23)c1	cell-free assay	–	competition with immobilised ligand	1 µM	remaining binding	75.2%
Cc1ccc(C(=O)NCc2ccsc2)cc1C#Cc1cn(C(C)C)c2ncnc(N)c12	enzyme activity	inhibitor	–	1 µM	activity vs control	84%
C[C@@]1(Cc2ccc(C#N)cc2)C(=O)N(c2cc(Cl)cc(Cl)c2)c2ncc(C(=O)NC3(c4nc(C5CCC5)no4)CC3)n21	cell-free assay	–	competition with immobilised ligand	1 µM	remaining binding	100%
COc1cc(Cl)c(C(=O)N[C@@H](CN[C@H]2CC[C@@H](N)CC2)Cc2ccc(C#N)cc2)cc1-c1ccc(CN[C@H](C)c2ccc(C)cc2)o1	enzyme activity	inhibitor	–	1 µM	remaining activity	98%
O=C1Nc2ccc(Cl)cc2C1=Cc1cc(Cl)c(O)c(Cl)c1	cell-free assay	–	–	0.5 µM	remaining signal	92.2%
Nc1cnc(N2CCc3cc(S(=O)(=O)Nc4c(F)cc(Cl)cc4F)cc(N4CCCC4=O)c32)nc1	cell-free assay	–	competition with immobilised ligand	1 µM	remaining binding	100%
Clc1ccc(Nc2nnc(Cc3ccncc3)c3ccccc23)cc1	cell-free assay	–	–	0.5 µM	remaining signal	101%
Cc1cnc(NC2CCOCC2)nc1-n1cnc(C(=O)NC(CN)c2cc(F)cc(Cl)c2)c1 (centres unmarked)	enzyme activity	inhibitor	radiometric	1 µM	remaining activity	91%
CCN(CC)CCNC(=O)c1c(C)[nH]c(/C=C2\C(=O)Nc3ccc(F)cc32)c1C	cell-free assay	–	–	0.5 µM	remaining signal	57.4%
CC(C)(O)[C@H]1CC[C@H](Nc2ccc3ncc(-c4cccc(C(F)(F)F)c4)n3n2)CC1	enzyme activity	inhibitor	–	1 µM	remaining activity	86.2%
Oc1cccc(-c2nc(N3CCOCC3)c3oc4ncccc4c3n2)c1	cell-free assay	–	–	0.5 µM	remaining signal	99.7%
O=C(Nc1cnn(-c2csc(C(=O)NC3COC3)c2)c1)Nc1c(F)cccc1Cl	enzyme activity	inhibitor	–	5 µM	remaining activity	76.6%
